MC4R antagonist – antagonists of human melanocortin 4 receptor (MC4R); 360,000 compounds, 0.48% hits; P32245; MC4R-expressing cells, MTII-stimulated cAMP, LANCE TR-FRET; inhibition, % at 6.5 µM; AID 540295;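 active = inhibition above its plate's cutoff, the mean of tested wells on that plate plus 3 SD, cut at about 29% in these data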;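 note: 0% = Melanotan II alone and 100% = Melanotan II plus saturating MCL0020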
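Assay system: U2OS-MC4R stable cell line; Also added: Melanotan II; Technique: Eu-cAMP/anti-cAMP TR-FRET, emission 671 nm; Times: 30-min compound, 1-h challenge, 1-h detection, room temperature.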
NR2E3 ag-1 – NR2E3 (human) agonism. Q9Y5X4. inhibition of corepressor binding, % at 4.78 µM. GST-NR2E3/biotin-RetCOR TR-FRET, 1536-well. 320,000 compounds, 0.12% hits;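 active = percent inhibition above the cutoff of mean plus 3 SD of all tested compounds, set per screening campaign, cut at about 20% in these data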;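 note: 0% = DMSO wells and 100% = biotin wells as full block of FRET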
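Material: NR2E3–RetCOR corepressor complex / Amount: 1.35 nM GST-NR2E3 / Medium: Tris pH 7.5 / Compound: single nominal compound dose of 4.8 µM / Incubation: 5 h at 4 °C / Technique: TR-FRET, Eu(K)-anti-GST donor, streptavidin-D2 acceptor, ex 340, em 617/671 nm / Read-out basis: percent loss of FRET ratio relative to control wells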
NR2E3 ag-2 – activates human NR2E3 receptor; 360,000 compounds, 0.35% hits; Q9Y5X4; AID 602229; CHO-S Gal4-NCOR/VP16-NR2E3 two-hybrid, luciferase; inhibition of corepressor binding, % at 3.98 µM;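 active = inhibition above the mean of all tested compounds plus 3 SD, cut at about 70% in these data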;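 note: 0% = DMSO with NR2E3 transfected cells and 100% = cells lacking NR2E3 construct; higher means lower luciferase signal from less NR2E3 corepressor binding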
PG9 binder – binds the HIV-1 gp120 antibody PG9; TR-FRET gp120-PG9 antibody binding; inhibition, % at 6.7 µM; 360,000 compounds, 0.43% hits; AID 624416; in the data active = inhibition above about 8.5%
NR1D1 modulator – Rev-erb alpha (human) modulation | P20393 | Rev-erbα–FITC-DNA binding, fluorescence polarization, 90 min | activity, % at 10 µM | 370,000 compounds, 0.79% hits | AID 1259318;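 active = activity above about 14%, limit read from the data; passing the limit was not always enough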;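 note: 0% = DMSO wells with 35 nM protein and 100% = DMSO wells with 750 nM protein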
Target sequence (P20393 whole entry, looked up): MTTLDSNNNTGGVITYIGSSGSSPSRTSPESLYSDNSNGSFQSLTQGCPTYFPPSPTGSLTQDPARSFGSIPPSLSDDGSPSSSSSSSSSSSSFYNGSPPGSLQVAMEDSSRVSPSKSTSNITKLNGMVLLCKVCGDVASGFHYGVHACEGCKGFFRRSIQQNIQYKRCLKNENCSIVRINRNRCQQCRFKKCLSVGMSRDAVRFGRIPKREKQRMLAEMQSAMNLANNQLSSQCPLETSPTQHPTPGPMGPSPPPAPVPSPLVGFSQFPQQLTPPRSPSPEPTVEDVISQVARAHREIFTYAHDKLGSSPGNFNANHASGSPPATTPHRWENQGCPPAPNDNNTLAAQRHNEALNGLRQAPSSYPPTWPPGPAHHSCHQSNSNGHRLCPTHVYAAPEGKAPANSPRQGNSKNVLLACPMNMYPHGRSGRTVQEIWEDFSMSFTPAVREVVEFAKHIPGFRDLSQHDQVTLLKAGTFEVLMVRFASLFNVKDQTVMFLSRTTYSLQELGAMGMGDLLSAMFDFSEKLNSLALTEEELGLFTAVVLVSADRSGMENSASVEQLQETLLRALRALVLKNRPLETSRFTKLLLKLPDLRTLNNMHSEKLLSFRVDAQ
MC4R barr agon – activates human MC4R beta-arrestin recruitment. P32245. activation, % at 8.9 µM. 360,000 compounds, 0.98% hits. AID 540308. U2OS MC4R beta-arrestin complementation, luminescence; percent of melanotan II response, DMSO zero;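 active = activation above a per-plate cutoff, the mean activation of sample wells on that plate plus 3 SD, cut at about 8% in these data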
NR2E3 ag conf – confirmation of human NR2E3 agonists; shares compounds with NR2E3 ag-2; CHO-S mammalian two-hybrid NR2E3-NCOR, luciferase luminescence; inhibition, % at 3.98 µM; 2,300 compounds, 51% hits; AID 624378;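 active = average inhibition above a cutoff equal to the mean inhibition of all tested compounds plus one SD, cut at about 70% in these data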;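 note: 0% = DMSO in NR2E3 cells and 100% = DMSO in cells lacking NR2E3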
GAL4-VP16 luc – GAL4-VP16 reporter inhibition in NR2E3 agonist counterscreen | CHO-S GAL4-VP16 luciferase reporter, luminescence | 2,300 compounds, 29% hits | AID 624379 | shares compounds with NR2E3 ag-2 | inhibition, % at 3.98 µM;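 active = mean inhibition above a cutoff equal to the average over all tested compounds plus one standard deviation, cut at about 70% in these data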;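 note: luciferase from a UAS reporter driven by GAL4-VP16 transactivation; 0% = DMSO with VP16-transfected cells and 100% = DMSO with cells lacking VP16; higher means less reporter light so more repression of VP16 activity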
* marks the source's active call; other numbers are inactive results; . = not tested or not shown. The list is not random: actives were taken first. Their share in the collection is about 2.7%.

SMILES | MC4R antagonist | NR2E3 ag-1 | NR2E3 ag-2 | PG9 binder | NR1D1 modulator | MC4R barr agon | NR2E3 ag conf | GAL4-VP16 luc
Cc1cccc(C)c1NS(=O)(=O)c1ccc(-c2cnc(C3CC3)o2)cc1 | -16 | 2 | 70* | -2 | -1 | -3 | 55 | 21
CCOC(=O)C1=C(c2ccccc2)Nc2ncnn2C1c1ccc(C(=O)O)cc1 (centres undefined) | 8 | -5 | -4 | 0 | 7 | -1 | . | .
CC(C)n1c(-c2ccc(C(C)(C)C)cc2)n[nH]c1=S | 3 | 2 | 79* | -1 | 6 | 4 | 84* | 70
O=C(O)c1ccc(S(=O)(=O)/N=C2\C=C(Nc3ccccc3F)C(=O)c3ccccc32)cc1 | -60 | 9 | 104* | -3 | -5 | -1 | 100* | 47
Cc1ccc(CNS(=O)(=O)c2ccc(-c3cnc(C4CC4)o3)cc2)cc1 | 6 | 1 | 70* | -1 | 0 | -1 | 55 | 35
COc1ccccc1NC(=O)c1ccccc1NS(=O)(=O)c1cccs1 | 5 | 3 | 11 | 0 | 2 | 0 | . | .
Cc1ccccc1Nc1c(-c2ccccn2)nc2ccccn12 | 14 | -2 | 76* | -2 | 2 | -1 | 35 | 2
CCOc1c(Br)cc(CNc2ccc3c(c2)OCCO3)cc1OC | -19 | 2 | 66 | -1 | -2 | 0 | 18 | -5
COCC(=O)N1CCC(Oc2ccc(C(=O)N3CCCCCCC3)cc2)CC1 | 8 | 1 | 4 | -2 | 4 | -3 | . | .
O=[N+]([O-])c1ccc2c(c1)ncn2CCc1ccccc1 | -5 | . | 76* | -1 | -4 | -1 | -8 | -11
Cc1ccc(OCc2ccc(C(=O)Nc3c(C)nn(Cc4c(F)c(F)c(F)c(F)c4F)c3C)o2)c([N+](=O)[O-])c1 | 10 | -3 | 51 | 0 | 4 | 1 | 40 | 53
C/C(=N\NS(=O)(=O)c1ccc(C)c([N+](=O)[O-])c1)c1cccs1 | 3 | 2 | 0 | 0 | -2 | -2 | . | .
COc1cc(NC(=O)C2CCCN(S(=O)(=O)c3ccc4[nH]c(=O)ccc4c3)C2)cc(OC)c1 (centres undefined) | 10 | 4 | 1 | -2 | 1 | 0 | . | .
O=C(Nc1ccc(F)cc1)c1ccccc1NC(=O)C1CCCCC1C(=O)O (centres undefined) | -5 | . | -12 | -3 | 7 | 0 | . | .
COc1ccc(NC(=O)c2sc3nc(C)nc(N4CCN(c5ccccn5)CC4)c3c2C)cc1Cl | 3 | -2 | 6 | -2 | 18 | 1 | . | .
COc1ccccc1-n1c(=O)oc2ccc(Cl)cc2c1=O | -8 | 0 | 73* | 0 | -6 | -1 | 96* | 55
CC(C)(C)c1nnc(NC(=O)c2ccc3c(c2)OCO3)s1 | 0 | 2 | -120 | 1 | 1 | 0 | . | .
COCCNc1nnc(Cc2ccccc2)c(=O)[nH]1 | 10 | 1 | 16 | 1 | -1 | 0 | . | .
Cc1ccc(Cl)cc1N1CCN(Cc2nc3c(c(=O)[nH]c(=O)n3C)n2CCc2ccccc2)CC1 | 8 | 2 | -4 | -2 | 2 | -1 | . | .
O=C(CNc1ccc2c(c1)OCO2)N/N=C\c1cn(Cc2ccccc2)c2ccccc12 | 13 | 1 | -15 | -4 | 1 | 2 | . | .
CN(C(=O)COC(=O)c1cc(-c2ccccc2Cl)nc2ccccc12)C1CCS(=O)(=O)C1 (centres undefined) | 2 | 4 | -10 | 0 | -3 | 0 | . | .

Screening data as filed in PubChem BioAssay.
